Screening results as filed in PubChem BioAssay.
The list is not random: actives were taken first. Their share in the collection is about 3.1%.
MEKK3 PB1 HTS: modulators of MEKK3-MEK5 PB1 binding, primary screen, biochemical, wildtype MEKK3, multiplex bead flow cytometry, Alexa488-MEK5 | Mitogen-activated protein kinase kinase kinase 3 (Homo sapiens), Q99759 | bead-based flow cytometry, Alexa488-MEK5 binding to MEKK3; actives lie on both sides; 0 = blocked by unlabeled MEK5, 100 = vehicle | binding response (% of control), % at 10 µM | 1.4% of 290,000 active | AID 1529, 2009;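 active = binding response more than 3 SD above or below the average of its plate-row segment, actives on both sides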;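 also: Alexa488 bead fluorescence after subtracting the streptavidin-only scavenger bead signal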
Target sequence (Q99759 whole entry, looked up): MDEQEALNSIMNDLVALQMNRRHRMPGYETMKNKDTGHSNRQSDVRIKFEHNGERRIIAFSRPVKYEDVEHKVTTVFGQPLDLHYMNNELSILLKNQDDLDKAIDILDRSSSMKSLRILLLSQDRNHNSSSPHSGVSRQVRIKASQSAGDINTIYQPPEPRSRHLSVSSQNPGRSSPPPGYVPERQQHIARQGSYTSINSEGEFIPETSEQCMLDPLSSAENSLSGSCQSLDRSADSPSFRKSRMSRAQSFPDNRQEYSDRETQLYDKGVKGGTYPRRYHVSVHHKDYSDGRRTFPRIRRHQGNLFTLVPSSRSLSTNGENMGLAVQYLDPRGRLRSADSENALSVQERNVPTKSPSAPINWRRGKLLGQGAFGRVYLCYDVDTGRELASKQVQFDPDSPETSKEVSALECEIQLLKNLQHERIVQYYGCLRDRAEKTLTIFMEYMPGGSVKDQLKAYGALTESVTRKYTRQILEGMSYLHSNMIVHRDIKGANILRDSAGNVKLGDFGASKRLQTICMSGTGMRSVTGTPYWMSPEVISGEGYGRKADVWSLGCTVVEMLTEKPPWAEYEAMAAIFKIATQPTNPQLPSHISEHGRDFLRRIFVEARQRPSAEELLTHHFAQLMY
MEKK2 mut-MEK5: MEK5 binding signal on mutant MEKK2 PB1, primary screen, biochemical, multiplex bead flow cytometry, Alexa488-MEK5; Alexa488-MEK5 binding to MEKK2 mutant; percent response, % at 10 µM; 0.35% of 290,000 active; in the data active = percent response above about 24%, passing the limit was not always enough
PREPL inh: PREPL enzyme inhibitors, primary screen, biochemical, fluorescence polarization; recombinant PREPL, fluorescence polarization activity-based probe; 0.68% of 320,000 active; Prolyl endopeptidase-like (Homo sapiens), Q4J6C6; inhibition, % at 5.96 µM; in the data active = inhibition above about 43%;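 also: 0% = enzyme with DMSO and 100% = wells lacking enzyme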
UBC13 inh: UBC13 polyubiquitin chain formation inhibitors, primary screen, biochemical, TR-FRET, uHTS | Ubiquitin-conjugating enzyme E2 N (Homo sapiens), P61088 | inhibition, % at 20 µM | 0.47% of 330,000 active; in the data active = inhibition above about 45%, passing the limit was not always enough
Apaf-1 inh: inhibitors of human Apaf-1 apoptosome, primary screen, biochemical, DEVD-Rh110 fluorescence, uHTS | Apoptotic protease-activating factor 1 (Homo sapiens), O14727 | reconstituted apoptosome caspase-3 activity | inhibition, % at 20 µM | 0.71% of 330,000 active; active = inhibition of at least 40% at 20 µM;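 also: plate controls were DMSO wells for no effect and DEVD-CHO caspase inhibitor wells for full effect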
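Material: reconstituted apoptosome with Apaf-1, cytochrome c, caspase-9, procaspase-3, dATP; medium: pH 7.5 Hepes buffer with CHAPS, BSA, DTT; also added: cytochrome c and DEVD-Rh110 substrate; timing: 30 min plus 50 min, RT; signal: Rh110 fluorescence intensity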
MEKK2wt PB1 HTS: modulators of MEK5 binding to wildtype MEKK2, primary screen, biochemical, multiplex bead flow cytometry, Alexa488-MEK5; Mitogen-activated protein kinase kinase kinase 2 (Homo sapiens), Q9Y2U5; Alexa488-MEK5 binding to MEKK2 WT; actives lie on both sides; binding response (% of control), % at 10 µM; 1.1% of 290,000 active; AID 1531, 2009; in the data active = binding response below about 67% or above about 130%
MEKK2wt confirm: modulators of MEK5 binding to wildtype MEKK2, confirmation, biochemical, single concentration, multiplex bead flow cytometry; AID 1892, 2009; 2.4% of 5,900 active; Alexa488-MEK5 binding to MEKK2 WT; actives lie on both sides; shares compounds with MEKK3 PB1 HTS; binding response (% of control), % at 10 µM; in the data active = binding response below about 16% or above about 210%; inactive = in between
MEKK2mut-MEK5: mutant MEKK2 PB1-MEK5 binding signal retest – biochemical, single concentration, multiplex bead flow cytometry, confirmation; shares compounds with MEKK3 PB1 HTS; percent response, % at 10 µM; 2% of 5,900 active; Alexa488-MEK5 binding to MEKK2 mutant; in the data active = percent response mostly above about 71%, no sharp cut-off; inactive = mostly below about 38%;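 also: higher means compound restores mutant binding toward wildtype level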
MEKK3-MEK5 inh: MEKK3 wild-type PB1 binding to MEK5, inhibitors, confirmation, biochemical, bead multiplex flow cytometry, single concentration, wildtype. Alexa488-MEK5 binding to MEKK3; stronger effect = lower value. 1.8% of 5,900 active. shares compounds with MEKK3 PB1 HTS. binding response (% of control), % at 10 µM;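 active = binding response below 72% of control, or above a set upper limit, though filed actives all read lower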;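 also: 100% = DMSO only wells and 0% = binding blocked by excess unlabeled MEK5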
* marks the source's active call; other numbers are inactive results; · = no result shown; [ ] = dose if it differs, or a comment.

SMILES	MEKK3 PB1 HTS	MEKK2 mut-MEK5	PREPL inh	UBC13 inh	Apaf-1 inh	MEKK2wt PB1 HTS	MEKK2wt confirm	MEKK2mut-MEK5	MEKK3-MEK5 inh
O=C(N/N=C/c1ccc(Cl)cc1Cl)c1n[nH]c2c1CCCC2	128.0*	1.0	0.9	-26.1	-3.0	105.0	102.0	-4.0	103.0
Cc1nc(SCC(=O)NCC(F)(F)F)c2c(-c3cccs3)csc2n1	128.0*	0.0	2.6	-6.8	11.0	104.0	96.0	-5.0	100.0
O=C(C1=C[C@H](c2ccc(C(F)(F)F)cc2)C[C@H](OCc2ccc(CO)cc2)O1)N1CCCCCCC1	103.0	5.0	36.4	-0.7	18.5	102.0	·	·	·
CC(C)C1Cc2c(C#N)c(N)sc(=S)c2CO1 (centres undefined)	85.0	-5.0	-3.4	-6.6	-1.3	48.0*[inhibitor]	74.0	-12.0	96.0
Cc1ccccc1C(=O)NC1CCN(CC(=O)N2CCCCC2C)CC1 (centres undefined)	99.0	1.0	-0.4	1.7	-3.3	103.0	·	·	·
NC(=O)c1nn(-c2ccccc2)nc1NC(=O)CN1CCCC1	106.0	-1.0	-7.8	1.8	-21.9	102.0	·	·	·
COc1cccc(CN2CCN(C(=O)c3ccco3)CC2)c1	99.0	20.0	0.3	-0.2	-10.8	103.0	·	·	·
Cc1cccc(NC(=O)CN2CCN(CC(=O)Nc3cccc(C)c3)CC2)c1	82.0*[inhibitor]	-10.0	-8.6	-0.3	3.4	91.0	109.0	1.0	105.0
Fc1ccc(-c2cc3nc(-c4ccccc4)cc(N4CCN(CCN5CCOCC5)CC4)n3n2)cc1	100.0	9.0	·	·	·	127.0	·	·	·
CCn1c(SCC(=O)c2ccccc2)nc2sc3c(c2c1=O)CCN(C)C3	130.0*	29.0	28.7	2.8	1.3	124.0	104.0	0.0	104.0
CCOc1ccc(S(=O)(=O)N/N=C2/CC(c3ccccc3)Oc3ccccc32)cc1 (centres undefined)	105.0	1.0	-18.0	1.5	29.0	100.0	·	·	·
COc1ccccc1Oc1nc2ccccn2c(=O)c1/C=C(\C#N)C(=O)Nc1c(C)n(C)n(-c2ccccc2)c1=O	93.0	-15.0	11.1	-10.4	-15.4	94.0	·	·	·
COc1ccc(CCN2C(=O)C(O)=C(C(C)=O)C2c2ccccc2OC)cc1OC (centres undefined)	85.0	-4.0	4.0	-7.9	1.9	90.0	·	·	·
Cc1cccnc1N1C(=O)c2ccc(C(=O)O)cc2C1=O	102.0	5.0	2.7	-2.9	-1.0	105.0	·	·	·
CC(=O)N1c2ccc(S(=O)(=O)NCCC(=O)N3CCC(C)CC3)cc2CC1C (centres undefined)	99.0	-1.0	2.2	-2.7	-7.3	100.0	·	·	·
CN(C)CCCN(C(=O)CCc1ccccc1)c1nc2c(F)cccc2s1	98.0	-1.0	-68.5	22.5	6.1	118.0	·	·	·
O=C(/C=C/c1cc[n+](CC(=O)c2ccc3cccc4c3c2CC4)cc1)c1ccc2cccc3c2c1CC3	70.0*[inhibitor]	13.0	-33.0	51.2*	58.5*	102.0	152.0	32.0	93.0
Cc1cc(NS(=O)(=O)c2ccc(NC(=O)CSc3nnc(-c4ccco4)n3C)cc2)nc(C)n1	141.0*	1.0	3.9	3.9	0.1	111.0	110.0	11.0	107.0
CC(C)(C)c1ccc(C(=O)NC(=O)CSc2n[nH]c(N)n2)cc1	·	·	1.3	15.5	2.7	·	·	·	·
COc1ccc(NC(=O)c2nc[nH]c2C(=O)NCC(=O)OC(C)(C)C)cc1	50.0*[inhibitor]	4.0	5.7	-1.9	8.9	54.0	104.0	2.0	101.0
Cc1cc(C)c2c(n1)SCC(=O)N2CC(=O)Nc1ccc(F)cc1	105.0	5.0	-4.2	-9.0	7.9	103.0	·	·	·
Cc1ccc(-c2noc(CCC(=O)NC3CCN(Cc4ccccc4)CC3)n2)cc1	104.0	3.0	·	·	·	113.0	·	·	·
C/C(=N\NC(=O)Cn1nc(C)c([N+](=O)[O-])c1C)c1ccc(Cl)s1	128.0*	31.0	-3.1	-2.9	-1.2	114.0	95.0	0.0	100.0
c1ccc(COc2ccccc2CNc2nn[nH]n2)cc1	67.0*[inhibitor]	-9.0	-5.8	-3.4	-4.0	72.0	103.0	-1.0	103.0
Cn1c(-c2ccc(C(C)(C)C)cc2)n[nH]c1=S	81.0*[inhibitor]	-9.0	-6.8	-2.4	3.4	92.0	111.0	9.0	105.0
SMILES	MEKK3 PB1 HTS	MEKK2 mut-MEK5	PREPL inh	UBC13 inh	Apaf-1 inh	MEKK2wt PB1 HTS	MEKK2wt confirm	MEKK2mut-MEK5	MEKK3-MEK5 inh
C[C@H]1[C@H](NC(=O)C(=NOC(C)(C)C(=O)O)c2csc(N)n2)C(=O)N1S(=O)(=O)O	·	·	-1.7	-7.7	-3.0	·	·	·	·
CCCc1cnc(NCCNCC(O)COc2ccc(Cl)c(Cl)c2)nc1 (centres undefined)	106.0	31.0	23.6	16.3	26.6	144.0*	109.0	1.0	102.0
CCc1cccc2c(C(=O)C(NCCOC)c3ccccc3)c[nH]c12 (centres undefined)	101.0	5.0	-5.4	22.6	0.5	107.0	·	·	·
C(=N/n1c2ccccc2c2ccccc21)/c1ccco1	102.0	-2.0	6.2	2.9	5.1	103.0	·	·	·
CCC1SC2=NC(C)=C(C(=O)OCCOC)C(/C=C/c3ccccc3OC)N2C1=O (centres undefined)	124.0*	5.0	0.4	0.5	6.6	116.0	95.0	-6.0	100.0
CCc1ccc(NC(=O)C(=O)N/N=C(\C)CC(=O)Nc2ccc(OC)cc2)cc1	101.0	-1.0	-0.7	-0.5	2.3	99.0	·	·	·
CC(C)(C)NC(=O)c1oc2ccccc2c1COc1ccccc1	69.0*[inhibitor]	-1.0	9.0	-13.9	15.1	102.0	103.0	-12.0	97.0
CCOC(=O)c1ccc(NC(=O)CCc2nc(-c3ccccc3)no2)cc1	130.0*	7.0	-35.2	11.1	13.6	120.0	106.0	2.0	104.0
